Measured values reported in ChEMBL document CHEMBL2384911 (Bioorg Med Chem, 2013).
pIC50: −log10 of the molar value. Activity calls are given as the source filed them. No cut-off for these calls is given here.

Tests used:
Rattus norvegicus = assay: AUC (0 to 48 hrs) in Sprague-Dawley rat assessed as N-[4-Methyl-3-[[4-(3-pyridinyl)-2-pyrimidinyl]amino]-phenyl]-4-(1-piperazinylmethyl)benzamide at 1 mg/kg, iv administered as bolus dose; format: ADME, organism-based, Plasma; design: time < 48 hr, dose 1 mg/kg, route intravenous; conditions: in vivo
In short: (§1)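 Single IV bolus into femoral vein, 1 mg/kg in 0.5 mL/kg vehicle (30% NMP, 70% PEG200). Serial blood samples taken from femoral artery for up to 48 h, stored at −20 °C. Proteins precipitated with CH3CN containing internal standard, then LC/MS/MS with ESI; LLOQ 0.4 ng mL. Parameters from non-compartmental analysis.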

[1] = AUC (0 to 48 hrs) in Sprague-Dawley rat at 1 mg/kg, iv administered as bolus dose; format: ADME, organism-based; design: time < 48 hr, dose 1 mg/kg, route intravenous; conditions: plasma; in short: as §1
Liver microsomes [2] = assay: Metabolic stability in human liver microsomes assessed as compound remaining by capillary-HPLC/MS analysis; format: ADME, Microsome
In short: (§2)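 Parent compound added from 2 mM DMSO stock to liver microsomes (20 mg protein/mL) in 100 mM phosphate buffer pH 7.4 with alamethicin and UDPGA. Pre-incubated 3 min at 37 °C, started with NADPH-regenerating system, run up to 60 min at 37 °C. Stopped with ice-cold CH3CN, centrifuged, diluted, analysed by capillary-HPLC/MS; peak areas not corrected for response factors.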

Liver microsomes [3] = assay: Metabolic stability in rat liver microsomes assessed as compound remaining by capillary-HPLC/MS analysis; format: ADME, Microsome; in short: as §2
in vivo = conditions: Sprague-Dawley, rat, plasma, iv, 1 mg/kg
Bcr/Abl fusion protein [4] = biological target: T1, Bcr/Abl fusion protein (Homo sapiens, UniProt P00519); assay: Inhibition of human BCR-ABL1 (unknown origin) expressed in mouse 32D cells; format: cell-based
Bcr/Abl fusion protein [5] = biological target: T1, Bcr/Abl fusion protein; assay: Inhibition of human BCR-ABL1 autophosphorylation expressed in mouse BA/F3 cells by ELISA; format: cell-based, BaF3
Bcr/Abl fusion protein [6] = biological target: T1, Bcr/Abl fusion protein; assay: Inhibition of human BCR-ABL1 expressed in mouse BA/F3 cells assessed as cell growth inhibition by ATP-depletion assay; format: cell-based, BaF3
[7] = biological target: Mast/stem cell growth factor receptor Kit (Homo sapiens, UniProt P10721, K642E); assay: Inhibition of KIT K642E mutant autophosphorylation (unknown origin) expressed in human GIST882 cells by ELISA; format: cell-based
[8] = tested on: Mast/stem cell growth factor receptor Kit (Homo sapiens), P10721 [K642E]; assay: Inhibition of KIT K642E mutant autophosphorylation (unknown origin) expressed in human GIST882 cells at < 3000 nM by ELISA; format: cell-based
[9] = biological target: Bcr/Abl fusion protein (Homo sapiens) (UniProt P00519+P11274); assay: Inhibition of human BCR-ABL1 autophosphorylation expressed in mouse BA/F3 cells at < 3000 nM by ELISA; format: cell-based; conditions: BaF3
Sequence of Bcr/Abl fusion protein (Homo sapiens) (P00519 whole entry, looked up, the tested form may be a part): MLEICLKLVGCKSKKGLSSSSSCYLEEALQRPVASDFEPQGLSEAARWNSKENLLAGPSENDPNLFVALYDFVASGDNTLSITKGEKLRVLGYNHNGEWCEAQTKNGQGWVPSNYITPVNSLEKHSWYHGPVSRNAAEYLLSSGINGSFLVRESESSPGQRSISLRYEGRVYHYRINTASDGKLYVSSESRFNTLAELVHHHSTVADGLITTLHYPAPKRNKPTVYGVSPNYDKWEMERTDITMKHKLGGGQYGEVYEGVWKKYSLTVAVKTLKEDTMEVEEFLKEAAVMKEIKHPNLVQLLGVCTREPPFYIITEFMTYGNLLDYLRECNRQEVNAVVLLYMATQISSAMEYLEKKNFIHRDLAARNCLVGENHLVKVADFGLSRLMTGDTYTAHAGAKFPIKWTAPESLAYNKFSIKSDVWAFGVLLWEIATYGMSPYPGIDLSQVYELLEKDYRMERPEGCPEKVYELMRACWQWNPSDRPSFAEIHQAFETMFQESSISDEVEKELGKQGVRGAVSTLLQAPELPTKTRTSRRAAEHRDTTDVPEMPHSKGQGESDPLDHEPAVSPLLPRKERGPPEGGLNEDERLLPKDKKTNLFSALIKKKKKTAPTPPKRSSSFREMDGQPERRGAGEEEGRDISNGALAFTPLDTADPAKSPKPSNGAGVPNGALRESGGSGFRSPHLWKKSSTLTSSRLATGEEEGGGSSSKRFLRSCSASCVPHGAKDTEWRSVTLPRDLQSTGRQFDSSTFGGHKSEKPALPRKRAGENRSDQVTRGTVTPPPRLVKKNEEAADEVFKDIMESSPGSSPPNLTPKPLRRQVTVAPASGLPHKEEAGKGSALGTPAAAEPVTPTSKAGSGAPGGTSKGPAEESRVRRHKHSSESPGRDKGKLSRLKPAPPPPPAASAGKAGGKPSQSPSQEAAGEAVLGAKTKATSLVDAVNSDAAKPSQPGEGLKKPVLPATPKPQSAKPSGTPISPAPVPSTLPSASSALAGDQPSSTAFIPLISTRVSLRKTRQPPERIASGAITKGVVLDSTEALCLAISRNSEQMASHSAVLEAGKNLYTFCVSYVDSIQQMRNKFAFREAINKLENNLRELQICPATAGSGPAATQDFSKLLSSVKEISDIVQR
Sequence of Bcr/Abl fusion protein (Homo sapiens) (P11274 whole entry, looked up, the tested form may be a part): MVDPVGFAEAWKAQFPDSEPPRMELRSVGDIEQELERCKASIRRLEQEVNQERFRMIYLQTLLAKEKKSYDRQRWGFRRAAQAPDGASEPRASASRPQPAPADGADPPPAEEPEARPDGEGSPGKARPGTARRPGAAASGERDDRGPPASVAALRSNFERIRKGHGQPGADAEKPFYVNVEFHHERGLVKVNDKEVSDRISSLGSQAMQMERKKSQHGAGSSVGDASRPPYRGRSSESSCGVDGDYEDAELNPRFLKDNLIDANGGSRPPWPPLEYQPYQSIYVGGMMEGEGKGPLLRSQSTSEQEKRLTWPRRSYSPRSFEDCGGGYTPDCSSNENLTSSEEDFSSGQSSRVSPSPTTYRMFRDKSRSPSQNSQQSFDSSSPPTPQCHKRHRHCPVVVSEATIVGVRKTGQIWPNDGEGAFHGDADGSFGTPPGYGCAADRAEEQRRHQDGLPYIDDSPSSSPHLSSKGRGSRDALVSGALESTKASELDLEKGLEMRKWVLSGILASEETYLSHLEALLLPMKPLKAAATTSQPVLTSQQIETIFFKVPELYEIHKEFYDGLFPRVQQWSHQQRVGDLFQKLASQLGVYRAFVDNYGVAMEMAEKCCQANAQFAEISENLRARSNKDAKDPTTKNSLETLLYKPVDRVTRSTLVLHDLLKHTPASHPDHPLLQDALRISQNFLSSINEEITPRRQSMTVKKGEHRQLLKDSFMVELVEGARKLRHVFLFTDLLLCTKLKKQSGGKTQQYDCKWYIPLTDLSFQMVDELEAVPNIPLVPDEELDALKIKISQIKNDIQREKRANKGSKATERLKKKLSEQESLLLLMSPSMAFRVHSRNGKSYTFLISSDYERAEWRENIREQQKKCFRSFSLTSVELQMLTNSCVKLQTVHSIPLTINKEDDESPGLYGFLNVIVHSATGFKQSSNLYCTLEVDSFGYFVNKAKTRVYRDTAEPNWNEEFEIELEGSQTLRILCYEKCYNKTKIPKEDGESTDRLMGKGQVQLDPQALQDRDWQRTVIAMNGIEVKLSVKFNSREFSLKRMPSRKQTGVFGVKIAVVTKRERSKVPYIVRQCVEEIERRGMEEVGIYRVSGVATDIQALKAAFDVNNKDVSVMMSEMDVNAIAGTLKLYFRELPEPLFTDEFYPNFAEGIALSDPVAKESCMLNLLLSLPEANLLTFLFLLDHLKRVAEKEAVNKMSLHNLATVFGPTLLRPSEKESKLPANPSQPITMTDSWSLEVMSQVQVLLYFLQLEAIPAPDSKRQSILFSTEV

T1 sequence (P00519 whole entry, the tested form may be a part): as the sequence (P00519 whole entry, looked up, the tested form may be a part) above
T1 sequence (P11274 whole entry, further chain, the tested form may be a part): as the sequence (P11274 whole entry, looked up, the tested form may be a part) above
Sequence of Mast/stem cell growth factor receptor Kit (Homo sapiens), P10721 [K642E] (P10721 whole entry K642E, the tested form may be a part): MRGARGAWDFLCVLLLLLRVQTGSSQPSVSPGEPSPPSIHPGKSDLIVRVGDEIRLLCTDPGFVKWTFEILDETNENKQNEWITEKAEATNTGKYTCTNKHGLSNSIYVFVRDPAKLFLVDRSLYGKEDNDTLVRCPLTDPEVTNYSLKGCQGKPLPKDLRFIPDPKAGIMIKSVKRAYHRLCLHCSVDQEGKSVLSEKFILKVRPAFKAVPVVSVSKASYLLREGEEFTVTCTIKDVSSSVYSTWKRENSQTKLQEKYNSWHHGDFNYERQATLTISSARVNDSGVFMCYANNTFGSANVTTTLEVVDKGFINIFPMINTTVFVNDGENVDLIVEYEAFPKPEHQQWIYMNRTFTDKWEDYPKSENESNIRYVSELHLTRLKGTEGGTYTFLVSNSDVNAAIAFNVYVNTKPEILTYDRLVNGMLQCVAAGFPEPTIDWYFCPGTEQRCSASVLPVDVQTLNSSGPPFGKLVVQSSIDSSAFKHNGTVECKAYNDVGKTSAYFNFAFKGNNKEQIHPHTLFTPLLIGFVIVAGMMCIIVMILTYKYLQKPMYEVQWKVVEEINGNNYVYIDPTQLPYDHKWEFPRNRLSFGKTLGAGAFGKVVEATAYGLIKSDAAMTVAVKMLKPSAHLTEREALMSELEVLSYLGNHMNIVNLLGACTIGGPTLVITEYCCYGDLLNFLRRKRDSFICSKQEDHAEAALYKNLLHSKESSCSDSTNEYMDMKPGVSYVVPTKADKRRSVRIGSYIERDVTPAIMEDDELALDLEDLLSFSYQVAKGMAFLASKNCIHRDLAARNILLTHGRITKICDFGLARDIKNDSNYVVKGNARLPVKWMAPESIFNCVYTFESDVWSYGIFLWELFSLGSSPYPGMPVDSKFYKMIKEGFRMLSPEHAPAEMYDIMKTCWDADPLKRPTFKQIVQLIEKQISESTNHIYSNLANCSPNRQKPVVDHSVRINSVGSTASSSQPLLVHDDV
Sequence of Mast/stem cell growth factor receptor Kit (P10721 26-976 K642E limits assumed): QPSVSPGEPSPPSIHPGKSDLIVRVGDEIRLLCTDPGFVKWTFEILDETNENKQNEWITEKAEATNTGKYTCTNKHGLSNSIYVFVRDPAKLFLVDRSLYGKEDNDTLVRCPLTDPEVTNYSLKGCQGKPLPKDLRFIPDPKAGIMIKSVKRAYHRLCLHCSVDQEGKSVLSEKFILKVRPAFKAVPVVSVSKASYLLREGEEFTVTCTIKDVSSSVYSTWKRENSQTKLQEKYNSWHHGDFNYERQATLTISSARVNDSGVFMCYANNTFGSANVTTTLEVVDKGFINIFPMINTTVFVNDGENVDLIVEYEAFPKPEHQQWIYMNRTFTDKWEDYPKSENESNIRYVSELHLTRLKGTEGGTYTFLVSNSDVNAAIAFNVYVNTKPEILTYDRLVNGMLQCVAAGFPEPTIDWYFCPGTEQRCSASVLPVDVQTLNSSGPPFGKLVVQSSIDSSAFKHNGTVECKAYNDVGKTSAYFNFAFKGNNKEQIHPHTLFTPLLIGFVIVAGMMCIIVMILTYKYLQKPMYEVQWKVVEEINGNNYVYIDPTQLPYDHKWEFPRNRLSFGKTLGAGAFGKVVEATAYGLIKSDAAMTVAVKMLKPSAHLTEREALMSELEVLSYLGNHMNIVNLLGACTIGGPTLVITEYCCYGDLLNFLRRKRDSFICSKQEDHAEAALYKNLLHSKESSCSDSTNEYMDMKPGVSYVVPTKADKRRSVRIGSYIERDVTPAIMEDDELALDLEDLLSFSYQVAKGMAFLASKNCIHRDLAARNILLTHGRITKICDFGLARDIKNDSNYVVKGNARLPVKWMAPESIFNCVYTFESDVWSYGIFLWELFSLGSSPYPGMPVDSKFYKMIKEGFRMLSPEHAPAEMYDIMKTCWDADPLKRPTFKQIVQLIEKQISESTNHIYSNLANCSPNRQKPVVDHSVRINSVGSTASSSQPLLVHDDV

[2H]C([2H])([2H])N1CCN(Cc2ccc(C(=O)Nc3ccc(C)c(Nc4nccc(-c5cccnc5)n4)c3)cc2)CC1
AUC (Rattus norvegicus): 0.011 µM·h | AUC(0-t) at 48 h [1]: 1.15 µM·h | Stability (Liver microsomes [2]): 81.9% | Stability (Liver microsomes [3]): 80.9% | AUC (in vivo): 1.85 µM·h

Cc1ccc(NC(=O)c2ccc(CN3CCNCC3)cc2)cc1Nc1nccc(-c2cccnc2)n1
pIC50 (Bcr/Abl fusion protein [4]): 6.29 | pIC50 (Bcr/Abl fusion protein [5]): 5.65 | pIC50 (Bcr/Abl fusion protein [6]): 5.81 | pIC50 [7]: 6.47

Cc1ccc(NC(=O)c2ccc(CN3CCN(C=O)CC3)cc2)cc1Nc1nccc(-c2cccnc2)n1
inhibition [8]: inactive | inhibition [9]: inactive

CC(=O)N1CCN(Cc2ccc(C(=O)Nc3ccc(C)c(Nc4nccc(-c5cccnc5)n4)c3)cc2)CC1
inhibition [8]: inactive | inhibition [9]: inactive

Cc1ccc(NC(=O)c2ccc(CN3CCN(C)C(=O)C3)cc2)cc1Nc1nccc(-c2cccnc2)n1
inhibition [8]: inactive | inhibition [9]: inactive

Cc1ccc(NC(=O)c2ccc(CN3CCN(C)CC3)cc2)cc1Nc1nccc(-c2cccnc2)n1 [IMATINIB]
AUC (Rattus norvegicus): 0.0339 µM·h | AUC(0-t) at 48 h [1]: 1.42 µM·h | Stability (Liver microsomes [2]): 67.3% | Stability (Liver microsomes [3]): 77.2% | AUC (in vivo): 1.97 µM·h
